{"source": "ChEMBL document CHEMBL4513216", "about": "“Probing the Open Global Health Chemical Diversity Library for Multistage-Active Starting Points for Next-Generation Antimalarials” (ACS Infect Dis, 2020)", "experiment": "Toxicity liver stage against HepG2, at 10uM", "assay_type": "cell-based", "parameters": "test concentration 10 uM, cell line HepG2-A16-CD81EGFP", "conditions": "human, HepG2-A16-CD81EGFP cells; read-out: INHIBITION", "in_short": "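Uninfected HepG2-A16-CD81EGFP cells, 3 × 10^3 per well, 1536-well, plated on prespotted compound at 10 μM final, parasite-free screening media added to match infected plates; puromycin 10 μM positive, DMSO 0.5% negative; run in parallel with 48 h PbLuc assay at 37 °C, 5% CO2; viability by CellTiter-Glo luminescence, normalized to controls.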", "data": [{"smiles": "CNC(=O)c1cn2cc(-c3cccc(Cl)c3)n(CC3CC3)c(=O)c2n1", "values": [{"measurement": "cytotoxicity at 10 µM", "value": -37.4, "unit": "%"}]}, {"smiles": "COc1nccnc1N1C[C@H]2CC[C@@H](C1)N(CC=C(C)C)C2=O", "values": [{"measurement": "cytotoxicity at 10 µM", "value": 1.76, "unit": "%"}]}, {"smiles": "O=C(C1CCC2(CCN(CC3CC3)CC2)O1)N1CCCC1", "note": "(stereo unspecified)", "values": [{"measurement": "cytotoxicity at 10 µM", "value": 1.58, "unit": "%"}]}, {"smiles": "CC(C)c1nc(C2CCCN2C(=O)c2cnc[nH]2)no1", "note": "(stereo unspecified)", "values": [{"measurement": "cytotoxicity at 10 µM", "value": -6.49, "unit": "%"}]}, {"smiles": "O=C(NCC1Cn2nnc(-c3ccncc3)c2CO1)c1ccsc1", "note": "(stereo unspecified)", "values": [{"measurement": "cytotoxicity at 10 µM", "value": 11.1, "unit": "%"}]}, {"smiles": "COc1ncccc1NC(=O)N1CCC(C(=O)NC(C)C)CC1", "values": [{"measurement": "cytotoxicity at 10 µM", "value": -3.68, "unit": "%"}]}, {"smiles": "CC1CCc2n[nH]c(C(=O)NCCCc3ccccn3)c2C1", "note": "(stereo unspecified)", "values": [{"measurement": "cytotoxicity at 10 µM", "value": -24.3, "unit": "%"}]}, {"smiles": "CC1CC(=O)c2cc(C(=O)N3CCc4ccccc43)c(=O)[nH]c2C1", "note": "(stereo unspecified)", "values": [{"measurement": "cytotoxicity at 10 µM", "value": -5.67, "unit": "%"}]}, {"smiles": "CCN(CC)[C@@H]1CN(S(=O)(=O)c2cn(C)cn2)[C@@H]2CCCO[C@H]12", "values": [{"measurement": "cytotoxicity at 10 µM", "value": -147, "unit": "%"}]}, {"smiles": "O=C(CC1CCN(c2ncnc3ccccc23)CC1)N1CCCC1", "values": [{"measurement": "cytotoxicity at 10 µM", "value": 35.1, "unit": "%"}]}, {"smiles": "CCc1noc(CN(C)CCC(=O)Nc2ccccc2C#N)n1", "values": [{"measurement": "cytotoxicity at 10 µM", "value": 9.69, "unit": "%"}]}, {"smiles": "Cc1nnc(C(C)N(C)Cc2c(C)nn(-c3ccccc3C)c2C)o1", "note": "(stereo unspecified)", "values": [{"measurement": "cytotoxicity at 10 µM", "value": -1.07, "unit": "%"}]}, {"smiles": "CCN1CCc2c(c(COC)nn2C)C1", "values": [{"measurement": "cytotoxicity at 10 µM", "value": 5.09, "unit": "%"}]}, {"smiles": "CN(C)C(C(=O)N1CCC(CCO)CC1)c1ccccc1F", "note": "(stereo unspecified)", "values": [{"measurement": "cytotoxicity at 10 µM", "value": 5.88, "unit": "%"}]}, {"smiles": "Cn1nc(-c2cccc(Cl)c2)c(Br)c1C(=O)O", "values": [{"measurement": "cytotoxicity at 10 µM", "value": -56.5, "unit": "%"}]}, {"smiles": "CN(C)CCCNCCC(c1ccccc1)C1CCOC(C)(C)C1", "note": "(stereo unspecified)", "values": [{"measurement": "cytotoxicity at 10 µM", "value": -7.91, "unit": "%"}]}, {"smiles": "Cc1cc(C)n(C2CCCN(C(=O)c3cccc(F)c3F)C2)n1", "note": "(stereo unspecified)", "values": [{"measurement": "cytotoxicity at 10 µM", "value": 4.35, "unit": "%"}]}, {"smiles": "O=C1CC2(CCN(CCCF)CC2)CN1Cc1cc(F)cc(F)c1", "values": [{"measurement": "cytotoxicity at 10 µM", "value": 16.3, "unit": "%"}]}, {"smiles": "O=S(=O)(CCN1CCOC(Cn2cccn2)C1)C(F)(F)F", "note": "(stereo unspecified)", "values": [{"measurement": "cytotoxicity at 10 µM", "value": 3.78, "unit": "%"}]}, {"smiles": "O=C(c1ccco1)N(CC(F)(F)F)C1CCCOC1", "note": "(stereo unspecified)", "values": [{"measurement": "cytotoxicity at 10 µM", "value": -19.5, "unit": "%"}]}, {"smiles": "Cc1cnc(C(=O)N2CCOCC2c2ccccc2)cn1", "note": "(stereo unspecified)", "values": [{"measurement": "cytotoxicity at 10 µM", "value": -8.31, "unit": "%"}]}, {"smiles": "COc1ccc2c(c1)OCC(Cc1cc(N3CCCC3)cnn1)C2", "note": "(stereo unspecified)", "values": [{"measurement": "cytotoxicity at 10 µM", "value": -18.1, "unit": "%"}]}, {"smiles": "C1CCN(CCOC2CCNC2)CC1", "note": "(stereo unspecified)", "values": [{"measurement": "cytotoxicity at 10 µM", "value": 6.32, "unit": "%"}]}, {"smiles": "O=C(O)c1ccnc(-c2ccnc(N3CCC(F)(F)CC3)n2)c1", "values": [{"measurement": "cytotoxicity at 10 µM", "value": -12.3, "unit": "%"}]}, {"smiles": "COc1ncc(C2(O)CCN(Cc3c(F)cccc3F)CC2)c(OC)n1", "values": [{"measurement": "cytotoxicity at 10 µM", "value": 5.29, "unit": "%"}]}, {"smiles": "COc1cc(NC(=O)N(C)Cc2ccc(Br)o2)ncn1", "values": [{"measurement": "cytotoxicity at 10 µM", "value": -4.12, "unit": "%"}]}, {"smiles": "CN(Cc1nnc(C2CC2)n1C)C1CCN(CCS(C)(=O)=O)C1", "note": "(stereo unspecified)", "values": [{"measurement": "cytotoxicity at 10 µM", "value": 0.918, "unit": "%"}]}, {"smiles": "CN(Cc1cn2c(n1)CN(C1CCOCC1)CC2)Cc1ccco1", "values": [{"measurement": "cytotoxicity at 10 µM", "value": -64.3, "unit": "%"}]}, {"smiles": "CC(C)Nc1ncc(-c2ccncc2)c([C@@H]2CCCO2)n1", "values": [{"measurement": "cytotoxicity at 10 µM", "value": 10.8, "unit": "%"}]}, {"smiles": "O=C(c1nn(-c2ccccc2F)cc1O)N1CCC2(CC1)OCCO2", "values": [{"measurement": "cytotoxicity at 10 µM", "value": -3.24, "unit": "%"}]}, {"smiles": "CCCn1cc(C(=O)NCCCC(N)=O)c2ccccc21", "values": [{"measurement": "cytotoxicity at 10 µM", "value": 6.13, "unit": "%"}]}, {"smiles": "Cc1ccc(C(=O)N2CCC(Oc3ccccc3)CC2)c(=O)[nH]1", "values": [{"measurement": "cytotoxicity at 10 µM", "value": -1.01, "unit": "%"}]}, {"smiles": "CN(c1ccncn1)C1CC2(CCN(C(=O)c3ccsc3)C2)C1", "note": "(stereo unspecified)", "values": [{"measurement": "cytotoxicity at 10 µM", "value": 4.02, "unit": "%"}]}, {"smiles": "Cc1cc(I)c2c(c1)C(=O)C(CN1CCCC1)(CN1CCCC1)CO2", "values": [{"measurement": "cytotoxicity at 10 µM", "value": -6.86, "unit": "%"}]}, {"smiles": "CCC1CNCc2cc3c(C)ccc(C)c3nc2O1", "note": "(stereo unspecified)", "values": [{"measurement": "cytotoxicity at 10 µM", "value": -4.22, "unit": "%"}]}, {"smiles": "Cc1cnn(C2CN(Cc3nnc(C4CC4)o3)C2)c1", "values": [{"measurement": "cytotoxicity at 10 µM", "value": -6.49, "unit": "%"}]}, {"smiles": "Cc1nc(CN2CCCC(N(C)CCCc3ccccc3)C2)no1", "note": "(stereo unspecified)", "values": [{"measurement": "cytotoxicity at 10 µM", "value": -0.704, "unit": "%"}]}, {"smiles": "O=C1CC2(CCCCN2C(=O)c2ccsc2)CN1CC1CC1", "note": "(stereo unspecified)", "values": [{"measurement": "cytotoxicity at 10 µM", "value": 2.84, "unit": "%"}]}, {"smiles": "CN(C)C(=O)C1CN(Cc2ccccc2)CCN(S(C)(=O)=O)C1", "note": "(stereo unspecified)", "values": [{"measurement": "cytotoxicity at 10 µM", "value": -5.43, "unit": "%"}]}, {"smiles": "Cc1ccc2c(C)c(C(=O)NCCc3csc(N)n3)oc2c1", "values": [{"measurement": "cytotoxicity at 10 µM", "value": -8.79, "unit": "%"}]}, {"smiles": "CS(=O)(=O)N[C@@H]1CCN(Cc2cccs2)[C@H]1Cc1cccnc1", "values": [{"measurement": "cytotoxicity at 10 µM", "value": -78.5, "unit": "%"}]}, {"smiles": "O=C(NCCC(=O)N1CCCC1)c1cccnc1", "values": [{"measurement": "cytotoxicity at 10 µM", "value": 11, "unit": "%"}]}, {"smiles": "CCc1nc(CC(=O)N2CCCCC2Cn2cccn2)cs1", "note": "(stereo unspecified)", "values": [{"measurement": "cytotoxicity at 10 µM", "value": -17.6, "unit": "%"}]}, {"smiles": "O=C(Nc1ccc(I)cc1C(=O)NCCN1CCOCC1)c1ccco1", "values": [{"measurement": "cytotoxicity at 10 µM", "value": 0.512, "unit": "%"}]}, {"smiles": "CC(O)CN1CCC(CNCc2ccccc2C(F)(F)F)CC1", "note": "(stereo unspecified)", "values": [{"measurement": "cytotoxicity at 10 µM", "value": -9.27, "unit": "%"}]}, {"smiles": "CCc1cnc(N2C[C@@H]3C[C@H](C(=O)NCC(C)C)[C@H](C2)O3)nc1", "values": [{"measurement": "cytotoxicity at 10 µM", "value": 12, "unit": "%"}]}]}
